Assay results taken from ChEMBL document CHEMBL4376875, “Synthesis and Biological Evaluation of B-Cell Lymphoma 6 Inhibitors of N-Phenyl-4-pyrimidinamine Derivatives Bearing Potent Activities against Tumor Growth” (J Med Chem, 2020).
Active and inactive are the calls of the source. No cut-off for these calls is given here.

Tests used:
[1] = molecular target: B-cell lymphoma 6 protein (Homo sapiens, UniProt P41182, C67R/C84N/C8Q); assay: Inhibition of recombinant human C-terminal GST-tagged BCL6 BTB domain C8Q/C67R/C84N triple mutant expressed in Escherichia coli BL21 (DE3) cells assessed as reduction in SMRT/BTB domain interaction incubated for 1 hr by HTRF assay
[2] = system: Mus musculus; assay: In vivo inhibition of GC formation in NP-CGG immunized C57BL/6 mouse assessed as splenic GC B cells (GL7+FAS+B220+) at 50 mg/kg/day, ip for 12 days starting from 2 days after NP-CGG addition by flow cytometry (reference value: 1.97%); type: functional; design: scale not given: the % may be the effect or the level left
[3] = system: SUD4; assay: Induction of apoptosis in human SUDHL4 cells assessed as late apoptotic cells at 0.625 uM incubated for 48 hrs by annexin V-FITC and propidium iodide staining based flow cytometry analysis (reference value: 1.39%); type: functional
[4] = system: NCM460; assay: Cytotoxicity against human NCM460 cells assessed as reduction in cell viability incubated for 72 hrs by CCK8 assay; conditions: NCM460, 72 h
[5] = system: SUD4; assay: Induction of apoptosis in human SUDHL4 cells assessed as early apoptotic cells at 2.5 uM incubated for 48 hrs by annexin V-FITC and propidium iodide staining based flow cytometry analysis (reference value: 2.62%); type: functional
[6] = organism: Mus musculus; conditions: C57BL/6, 50 mg/kg
[7] = system: Farage; assay: Antiproliferative activity against human Farage cells assessed as reduction in cell viability incubated for 72 hrs by CCK8 assay
[8] = system: L02; assay: Cytotoxicity against human LO2 cells assessed as reduction in cell viability incubated for 72 hrs by CCK8 assay; conditions: L02, 72 h
[9] = system: SUD4; assay: Induction of apoptosis in human SUDHL4 cells assessed as late apoptotic cells at 2.5 uM incubated for 48 hrs by annexin V-FITC and propidium iodide staining based flow cytometry analysis (reference value: 1.39%); type: functional
[10] = system: Toledo; assay: Antiproliferative activity against human Toledo cells transfected with lentivirus overexpressing BCL6 assessed as reduction in cell viability up to 20 uM incubated for 72 hrs by CCK8 assay; type: functional, cell-based
Outline: (§1)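 Lentivirus made by transfection; supernatant collected at 48 h and 72 h. DLBCL cells infected with virus plus 8 μg/mL polybrene for 48 h, then selected in RPMI 1640 with 2 μg/mL puromycin. Transduced cells seeded at 2 × 10⁴ cells/well and exposed to compound for 72 h. CCK8 added, 1-2 h at 37 °C, absorbance read at 450 nm. Run in triplicate.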

[11] = Cytotoxicity against HAF cells assessed as reduction in cell viability incubated for 72 hrs by CCK8 assay; conditions: Homo sapiens
[12] = system: SUD4; assay: Induction of apoptosis in human SUDHL4 cells assessed as early apoptotic cells at 1.25 uM incubated for 48 hrs by annexin V-FITC and propidium iodide staining based flow cytometry analysis (reference value: 2.62%); type: functional
[13] = system: Toledo; assay: Antiproliferative activity against BCL6-negative human Toledo cells assessed as reduction in cell viability incubated for 72 hrs by CCK8 assay
[14] = system: OCI-Ly7; assay: Antiproliferative activity against human OCI-LY7 cells assessed as reduction in cell viability incubated for 72 hrs by CCK8 assay; conditions: OCI-Ly7, 72 h
[15] = system: SUD4; assay: Induction of apoptosis in human SUDHL4 cells assessed as late apoptotic cells at 1.25 uM incubated for 48 hrs by annexin V-FITC and propidium iodide staining based flow cytometry analysis (reference value: 1.39%); type: functional
[16] = system: DOHH-2; assay: Antiproliferative activity against human DOHH2 cells assessed as reduction in cell viability incubated for 72 hrs by CCK8 assay; conditions: DOHH-2, 72 h
[17] = system: Farage; assay: Antiproliferative activity against human Farage cells transfected with empty vector lentivirus assessed as reduction in cell viability at 10 to 80 uM incubated for 72 hrs by CCK8 assay; type: functional, cell-based; outline: as §1
[18] = system: SUD4; assay: Antiproliferative activity against human SUDHL4 cells assessed as reduction in cell viability incubated for 72 hrs by CCK8 assay; conditions: SU-DHL-4, 72 h
[19] = system: SUD4; assay: Induction of apoptosis in human SUDHL4 cells assessed as early apoptotic cells at 0.625 uM incubated for 48 hrs by annexin V-FITC and propidium iodide staining based flow cytometry analysis (reference value: 2.62%); type: functional
[20] = system: SUD4; assay: Antiproliferative activity against human SUDHL4 cells assessed as living cells and S phase cells at 2.5 uM incubated for 48 hrs by Edu based flow cytometry analysis (reference value: 48.3%)
[21] = system: Farage; assay: Antiproliferative activity against human Farage cells transfected with lentivirus expressing BCL6 shRNA assessed as reduction in cell viability at 10 to 80 uM incubated for 72 hrs by CCK8 assay; type: functional, cell-based
[22] = system: PNT1A; assay: Cytotoxicity against human PNT1A cells assessed as reduction in cell viability incubated for 72 hrs by CCK8 assay
[23] = system: SUD4; assay: Antiproliferative activity against human SUDHL4 cells assessed as living cells and S phase cells at 0.625 uM incubated for 48 hrs by Edu based flow cytometry analysis (reference value: 48.3%)
[24] = system: SUD4; assay: Antiproliferative activity against human SUDHL4 cells assessed as living cells and S phase cells at 1.25 uM incubated for 48 hrs by Edu based flow cytometry analysis (reference value: 48.3%)
[25] = system: Toledo; assay: Antiproliferative activity against human Toledo cells transfected with empty vector lentivirus assessed as reduction in cell viability up to 20 uM incubated for 72 hrs by CCK8 assay; type: functional, cell-based; outline: as §1
[26] = molecular target: B-cell lymphoma 6 protein (Homo sapiens, UniProt P41182); assay: Binding affinity to lateral groove of BCL6 BTB domain (unknown origin)
Outline: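 GST-tagged BCL6 protein was expressed in E. coli BL21(DE3), purified on glutathione Sepharose, dialysed into PBS and used for biolayer interferometry. GST biosensors were hydrated 10 min in kinetics buffer (1× PBS, 0.02% Tween 20), given a 60 s baseline, then loaded with BCL6-GST at 50 ng/mL for 300-600 s. After a second 60 s baseline, sensors were dipped into serially diluted compound.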

COc1ccc(Nc2nc(N3C[C@H](C)C[C@H](C)C3)ncc2F)cc1Cl
IC50 [1]: > 10 µM

O=C(O)CCN1C(=O)/C(=C2/C(=O)Nc3ccc(Cl)cc32)SC1=S
Activity [2]: 0.73% | Activity [3]: 1.81% | IC50 [4]: > 100 µM | Activity [5]: 3.19% | inhibition [6]: Active | IC50 [7]: 33.9 µM | IC50 [8]: > 100 µM | Activity [9]: 1.96% | Activity [10]: Active | IC50 [11]: > 100 µM | Activity [12]: 2.62% | IC50 [13]: 65.3 µM | IC50 [14]: 39 µM | Activity [15]: 1.73% | IC50 [16]: 35.1 µM | Activity [17]: Active | IC50 [18]: 51.3 µM | Activity [19]: 2.86% | Activity [20]: 47.4% | Activity [21]: Active | IC50 [22]: > 100 µM | Activity [23]: 48.5% | Activity [24]: 45.1%

COc1cc(Nc2nc(N3C[C@@H](C)N[C@@H](C)C3)ncc2F)ccc1NC(=O)c1ccc(Br)s1
IC50 [1]: > 10 µM

O=C1Cc2cc(Nc3nc(NCc4cccnc4)ncc3Cl)ccc2N1
Activity [25]: Active | Activity [3]: 1.89% | IC50 [4]: > 100 µM | Activity [5]: 3.15% | IC50 [7]: 33.5 µM | IC50 [8]: > 100 µM | Activity [9]: 1.74% | Activity [10]: Active | IC50 [11]: > 100 µM | Activity [12]: 3.43% | IC50 [13]: 39.5 µM | IC50 [14]: 33.9 µM | Activity [15]: 1.97% | IC50 [16]: 47.6 µM | Activity [17]: Active | IC50 [18]: 24.3 µM | Activity [19]: 3.11% | Activity [20]: 41.2% | Activity [21]: Active | IC50 [22]: > 100 µM | Activity [23]: 43.4% | Activity [24]: 41.6%

O=C(O)CC(C(=O)O)N1C(=O)/C(=C2/C(=O)Nc3ccc(Br)cc32)SC1=S (stereo not drawn)
Kd [26]: 138 µM

COc1ccc(Nc2nc(N3C[C@@H](C)N[C@@H](C)C3)ncc2F)cc1NC(=O)c1ccc(Br)s1
IC50 [1]: > 20 µM

COc1ccc(Nc2nc(N(CC(C)C)CC(C)C)ncc2F)cc1Cl
IC50 [1]: > 10 µM

CCCCNc1ncc(F)c(Nc2ccc(OC)c(Cl)c2)n1
IC50 [1]: > 10 µM

COc1ccc(Nc2nc(N3C[C@@H](C)N[C@@H](C)C3)ncc2F)cc1NC(=O)c1ccc(Br)o1
IC50 [1]: > 20 µM

COc1cc(Nc2nc(N3C[C@@H](C)N[C@@H](C)C3)ncc2F)ccc1NC(=O)c1ccc(Br)o1
IC50 [1]: > 10 µM
